From ChEMBL document CHEMBL2029301, “Development of a series of 3-hydroxyquinolin-2(1H)-ones as selective inhibitors of HIV-1 reverse transcriptase associated RNase H activity” (Bioorg Med Chem Lett, 2012)
Active and inactive are the calls of the source. The calls are words filed in the database; no cut-off is given here.

Legend:
[1] = test system: Human immunodeficiency virus 1; test: Antiviral activity against HIV1 infected in MT4 cells assessed as inhibition of virus-induced cytopathic effect; assay type: functional, organism-based; details: Human immunodeficiency virus 1, MT4
[2] = target: T1, Human immunodeficiency virus type 1 reverse transcriptase (Human immunodeficiency virus 1, UniProt Q72547); test: Inhibition of HIV1 reverse transcriptase RNase H activity
[3] = Cytotoxicity against human MT4 cells; assay type: cell-based
[4] = target: Human immunodeficiency virus type 1 integrase (Human immunodeficiency virus 1, UniProt Q7ZJM1); test: Inhibition of HIV1 integrase
In short: (§1)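 Mg-dependent HIV-1 integrase and RT RNA-dependent DNA polymerase activities measured in vitro, with compounds tested at concentrations up to 250 µM.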

[5] = target: T1, Human immunodeficiency virus type 1 reverse transcriptase; test: Inhibition of HIV1 reverse transcriptase associated RNA dependent polymerase activity; in short: as §1
[6] = target: Human immunodeficiency virus type 1 reverse transcriptase (Human immunodeficiency virus 1) (UniProt Q72547); test: Inhibition of HIV1 reverse transcriptase RNase H activity assessed as remaining activity at 100 uM
In short: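 In vitro HIV-1 RT-associated RNase H activity measured with compound at 100 µM, expressed as percentage of remaining enzyme activity.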

[7] = target: Human immunodeficiency virus type 1 reverse transcriptase (Human immunodeficiency virus 1) (UniProt Q72547); test: Selectivity ratio of IC50 for HIV1 reverse transcriptase associated RNA dependent polymerase activity to IC50 for reverse transcriptase Rnase H activity
[8] = test system: Human immunodeficiency virus 1; test: Selectivity ratio of IC50 for HIV1 integrase to IC50 for reverse transcriptase Rnase H activity
[9] = test system: Human immunodeficiency virus 1; test: Binding affinity to HIV1 Reverse transcriptase RNase H domain p15 assessed as intrinsic fluorescence quenching at 100 uM by fluorimetry
In short: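 Recombinant isolated HIV-1 RT RNase H domain (p15) excited at 290 nm to maximise the tryptophan signal. Ligand binding at the active site is read as quenching of intrinsic fluorescence. HTHI (2-hydroxy-1,2,3,4-tetrahydroisoquinoline-1,3-dione) serves as positive control.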

Human immunodeficiency virus type 1 integrase, sequence (Q7ZJM1 whole entry): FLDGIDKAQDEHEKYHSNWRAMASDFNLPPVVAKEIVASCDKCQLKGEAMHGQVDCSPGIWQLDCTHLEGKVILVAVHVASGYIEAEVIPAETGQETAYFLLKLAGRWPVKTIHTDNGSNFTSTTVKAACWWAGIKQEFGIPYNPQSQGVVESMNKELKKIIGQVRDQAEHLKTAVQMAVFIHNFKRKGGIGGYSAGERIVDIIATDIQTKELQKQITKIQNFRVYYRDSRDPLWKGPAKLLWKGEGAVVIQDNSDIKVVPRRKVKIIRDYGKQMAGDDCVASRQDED

| EC50 [1] [µM] | IC50 [2] [µM] | IC50 [4] [µM] | IC50 [5] [µM] | Activity [6] [%] | Ratio IC50 [7] | Ratio IC50 [8] | Activity [9] | SMILES | CC50 [3] [µM] |
| --- | --- | --- | --- | --- | --- | --- | --- | --- | --- |
| > 250 | > 100 | – | – | 100 | – | – | – | O=C(O)c1c(O)c(=O)[nH]c2ccc(F)cc12 | 250 |
| > 118 | 64 | – | – | – | – | – | – | CCOC(=O)c1c(O)c(=O)[nH]c2ccc([N+](=O)[O-])cc12 | 118 |
| > 210 | 16 | – | – | – | – | – | – | CCOC(=O)c1c(O)c(O)nc2ccccc12 | 210 |
| > 28 | 18 | > 250 | > 250 | – | > 14 | > 14 | – | O=C(NCc1ccc(F)cc1)c1c(O)c(=O)[nH]c2ccc(Cl)cc12 | 28 |
| > 250 | > 100 | – | – | 88 | – | – | – | O=C(O)c1c(O)c(=O)[nH]c2c(F)cccc12 | > 250 |
| > 22 | 49 | – | – | – | – | – | – | CCCCCCNC(=O)c1c(O)c(=O)[nH]c2c(F)cccc12 | 22 |
| – | – | – | – | 97 | – | – | – | O=c1[nH]c2ccccc2cc1O | 115 |
| > 250 | 97 | – | – | – | – | – | – | O=C(O)c1c(O)c(=O)[nH]c2ccc([N+](=O)[O-])cc12 | > 250 |
| > 29 | 19 | > 250 | > 250 | – | – | – | Active | O=C(NCc1ccc(F)cc1)c1c(O)c(=O)[nH]c2ccccc12 | 29 |
| > 250 | 59 | – | – | – | – | – | – | O=C(O)c1c(O)c(O)nc2ccccc12 | > 250 |

Further lines, the compound ahead of its results:

| SMILES | EC50 [1] [µM] | IC50 [2] [µM] | IC50 [4] [µM] | IC50 [5] [µM] | Activity [6] [%] | Ratio IC50 [7] | Ratio IC50 [8] | Activity [9] | CC50 [3] [µM] |
| --- | --- | --- | --- | --- | --- | --- | --- | --- | --- |
| O=C(NCc1ccc(F)cc1)c1c(O)c(=O)[nH]c2ccc(F)cc12 | > 24 | 22 | > 250 | > 250 | – | – | – | – | 24 |
| COc1ccc(CNC(=O)c2c(O)c(=O)[nH]c3c(F)cccc23)cc1 | > 8 | 74 | – | – | – | – | – | – | 8 |
| O=C(NCc1ccc(F)cc1)c1c(O)c(=O)[nH]c2c(F)cccc12 | > 6.8 | 75 | – | – | – | – | – | – | 8 |
| CCOC(=O)c1c(O)c(=O)[nH]c2ccc(Cl)cc12 | > 117 | > 100 | – | – | 100 | – | – | – | 117 |
| CCOC(=O)c1c(O)c(=O)[nH]c2ccc(N)cc12 | > 250 | > 100 | – | – | 100 | – | – | – | 250 |
| COc1ccc(CNC(=O)c2c(O)c(=O)[nH]c3ccc(F)cc23)cc1 | > 29 | 19 | > 250 | > 250 | – | – | – | – | 29 |
| CCOC(=O)c1c(O)c(=O)[nH]c2ccc(F)cc12 | > 134 | > 100 | – | – | 100 | – | – | – | 134 |
| CCOC(=O)c1c(O)c(=O)[nH]c2c(F)cccc12 | > 238 | > 100 | – | – | 100 | – | – | – | 238 |
| O=C(O)c1c(O)c(=O)[nH]c2ccc(Cl)cc12 | > 250 | > 100 | – | – | 100 | – | – | – | > 250 |
